Tested on: MS2 coat protein
Experiment: apparent Kd, MS2 coat protein; higher = weaker binding; RNA-MaP array; FMN 200 µM where present
Outline: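 Apparent Kd: the median of filtered binding-curve fits from single clusters. Designs were transcribed on Illumina sequencing-chip clusters by stalled E. coli RNA polymerase and titrated with SNAP-549-labelled MS2 coat protein from 0.7 or 1.5 nM, doubling to 3 µM, in 100 mM Tris-HCl pH 7.5, 80 mM KCl, 4 mM MgCl2, BSA, DTT, yeast tRNA and Tween-20. Each series ran without and then with constant ligand, and green signal was normalised to red-channel RNA signal and control-cluster median Fmax.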

[1] = designed as: OFF switch for flavin mononucleotide, no ligand
[2] = ligand present: flavin mononucleotide, designed as: OFF switch for flavin mononucleotide
[3] = designed as: ON switch for flavin mononucleotide, no ligand
[4] = ligand present: flavin mononucleotide, designed as: ON switch for flavin mononucleotide

Sequence	apparent Kd [1] [nM]	apparent Kd [2] [nM]	apparent Kd [3] [nM]	apparent Kd [4] [nM]
UAAACGUUCUAGAAGGUGCUAGCGAUAAGCUAGCAAGGAUAUAGACAUGAGGAUCACCCAUGUCUUUGUGACAUCGACAUACUU	9.03	12.1	–	–
CUUUUGUGAGGAUAUCAGUAGUAUAUAAAUAAAAUUACUACUGAGAAGGCACAUGAGGAUCACCCAUGUUCCUC	39.2	164	–	–
AAUUAACAUGAGGAUCACCCAUGUGAGGAUAUGAUAUUACUUGGACAGCUAUGAUCAAUCAGAAGGCACAUCUU	22.3	28.5	–	–
GUAGCUAUCGGAGGAUAUUCAUACCGGAAACGGACAUGAGGAUCACCCAUGUGGCGAAAGUCUUGGGAGAAGGCCGAUAGCUAC	–	–	75.5	6.28
CGCUGUCUCGCAGGAUAUGCAUUGGAUUACAAUGCAGAAGGGCGAUUACAUGAGGAUCACCCAUGUGUUGACAGUGAAGAAGAG	–	–	114	21.6
AACGCGUCAGGAUAUAGCGUAAUUUAGGUAGUACGACCAUACUAGAAGGGACAUGAGGAUCACCCAUGUGGGUA	212	118	–	–
CCUGUGUGAGGAUAUGGUGUUAAAAAAAAAAAAUAGCUCCUCCAGAAGGCACAUGAGGAUCACCCAUGUCGUGG	33.5	69.2	–	–
UGGUACUAGGGAGGAUAUGGGAAGAUACAUGAGGAUCACCCAUGUUUAAGAAUGCCGAGAGGCAACUAGAAGGCCCUAGUCCCU	–	–	317	19.1
AAAAGACAUGAGGAUCACCCAUGUAAAGACGUAGGAGGAUAUGUAUGGAAACCAUACUGUACAGAAGGCCUUUGUC	–	–	23.8	18.3
UAACUGCAGAAGAUAAUAAUGAAUACAUGAGGAUCACCCAUGUAGGAUAUCGUCAGGAAUACUGACGAGAAGGACAUACUGCAG	14.1	16.9	–	–
GUGGCCUAGGCACAGGAUAUGUUUCUCGUAACAUGAGGAUCACCCAUGUGCCUUUGAGAUUUUAUGCAGAAGGGUGCACGCCACG	–	–	488	24.3
AUUAUUGGCUAAGGAUAUGGAUACAUGAGGAUCACCCAUGUAUUUUUUGUGAUCAUAUAAAUGAUCCAGAAGGUAGCUGUUUAU	23.1	70.1	–	–
AGAAACUACGAGAAGGACAUAUGGUACUUCAGCUACAUGAGGAUCACCCAUGUAGGAUAUCGUAGUUUCAGGAUCGUGAGAUCA	5.65	6.02	–	–
UGGUACUAGGGAGGAUAUGGGAUGAUACAUGAGGAUCACCCAUGUUUAAGAAUGCCGAGAGGCAACUAGAAGGCCCUAGUACCU	–	–	448	174
GCCAUCGCAUGAGGAUAUGCUCCGGUUUCCGGAGCAGAAGGUAUGUCAUAAGACAUGAGGAUCACCCAUGUAGGUAAGAUGGCA	–	–	221	31.3
UUAGCGCGAGGAUAUGCGGUUUGUGCUUUGGGCCCUGGCGUACAUGAGGAUCACCCAUGUAGAAGGCGUGUUGU	24.7	24.8	–	–
UCCAGGUAAGGAUAUGGGCUGGACACCGGGUACGGCCAGCACCAGAAGGUACAUGAGGAUCACCCAUGUGUUCC	54.5	274	–	–
GACUGCUGAGGAUAUACAUGAGGAUCACCCAUGUGCUUCAGUAUCGAAAGAUGCAUGGGUAGAAGGUGGUAGUC	70.6	54.4	–	–
AGAUAGGAUGCAGGAUAUCUAUCUUGAAUGAGGAGAGAAGGGCAAGUAGAUAGAUAAGCCUCAUGACAUGAGGAUCACCCAUGU	14.1	12.9	–	–
UAUUUAUAGCAAGGAUAUGAUUAUUAUUAUUUAUCAGAAGGUGCACAUGAGGAUCACCCAUGUUUUAUAAUUUGUAAUUUAAUU	55.6	21.8	–	–
GAAAACAGAGGAUAUACAAAAUUAUGACGAAAGUCAUAAAAACAUGAGGAUCACCCAUGUAGAAGGCUGAAGAA	29	26.9	–	–
GUCAGCUCGUGAGGAUAUACAUCACUGCUUCGGCAGUGUAUUAAAUCCACAUGAGGAUCACCCAUGUAGAAGGCACGAGCUGAU	16.7	31	–	–
UAUCAUUACACGAAGGAUAUCGAUAAUUGAACAUGAGGAUCACCCAUGUGAUAUAUUUUACAGUUCGAGAAGGUCGAGGGUGAAG	–	–	35.6	18
AAUAUAAGAGCUGGUAAAUAAAUCACAUGAGGAUCACCCAUGUAGGAUAUCAGCACGAUAAGUGCUGAGAAGGACAUCCAGCUC	13.4	14.6	–	–
AUUUAUGGCCAGAAGGACAUGAGGAUCACCCAUGUAGGAUAUGGACGAUUUUGCUCGGCGGUUCGUUUAGGAAUCACCGGUGGU	–	–	7.88	6.38
UUUGUGUCAGGAUAUGAGUCGUAGAACAAUAGUACUACGUCUCAGAAGGGACAUGAGGAUCACCCAUGUGCCUC	35.4	281	–	–
AAUAGAAAGAUUAAUAUGAUUACAUGAGGAUCACCCAUGUAUAAGGAUAUCGACGUCAAUGACGUCGAGAAGGUAUACAUAAUA	15.7	34	–	–
AAAUAAACUACGAAGAUAUCCUCACAUGAGGAUCACCCAUGUCAGGAUAUUUGUCCUAAAAGGACAGAGAAGGGACGUCGUAGA	5.09	7.54	–	–

Sequence	apparent Kd [1] [nM]	apparent Kd [2] [nM]	apparent Kd [3] [nM]	apparent Kd [4] [nM]
ACAUUUUAUGCAGGAUAUUGACAUAUAUUUAAACAAGAAGGGCAUUACAUGAGGAUCACCCAUGUUAUAAUGGUAUAUAAGUUC	21.4	19.2	–	–
AUCAGCUCGUGAGGAUAUACAUGAUAGAUCGAUUAAUUAAUUAAUUUAACAUGAGGAUCACCCAUGUAGAAGGUACGAGCUGAU	52.3	50.5	–	–
CUGAGGUAAGGAUAUAGGAGAGAAGAUAAGGUAUGAGAGUUCUAGAAGGUACAUGAGGAUCACCCAUGUUAGGG	477	235	–	–
AUAAAUCAUGUAGGAUAUGCGUGGCGAAGCUAUGCAGAAGGACAUGAGGAUCACCCAUGUCUUUCCGUCUGCGUACAGACGGGA	30.9	225	–	–
GUAAGCUCGUGAGGAUAUACAACACUGCUUCGGCAGUGUAUUAAGAUCACAUGAGGAUCACCCAUGUAGAAGGCACGAGCUGAU	13.8	245	–	–
GGAUCCAACACAGGAUAUGCUGGACUUUGUCCAGCAGAAGGGUGUACAUGAGGAUCACCCAUGUAUUGGAUCCAUAUAUUUAAU	–	–	996	80.8
GCACUGGAUGUAGGAUAUCAGGACGAUAAGUCCUGAGAAGGACAUGAGGAUCACCCAUGUAAAACUCACCAGUGCUAUAAUAUA	12.8	17.7	–	–
CCCGGGCCUGUGAGGAUAUCGGGCCCGAAAGGGCCCGAGAAGGCACAUGAGGAUCACCCAUGUAAGGGUUUGGG	27.4	19.7	–	–
UGUCCAUAGCAGAAGGACAUAAAUUUCCAUGAAAACAUGAGGAUCACCCAUGUAGGAUAUGCUAUGGACUAAGAGCGAAAGCUC	5.21	10.3	–	–
GCGUCGAGUGUGAGGAUAUGCUGGUCCUUGGAUCAGCAGAAGGCACAUGAGGAUCACCCAUGUGAAAACGAUGC	22.7	140	–	–
UGAUCGAGAGAUCUUAGAUUCUGGUAGGAUAUACAUUAUGUUUGAAAUACAUGAGGAUCACCCAUGUAGAAGGACUAGAGUCUA	6.71	11.7	–	–
AAGUUCUGUGAGAAGGCGCCCUUUGCGGUUGGGCGAGGAUAUCACAUGAGGAUCACCCAUGUCGGUGCAUCAGACAGCGUAUUU	810	156	–	–
CGUGCGUAUGUGAGGAUAUGCUGGUCCUUGGCUCGGCAGAAGGCACAUGAGGAUCACCCAUGUGGUGUCGUACC	21.9	58.6	–	–
UGUAAAUUAUUAAGUAAUUAGGCGAAGGAUAUAUAACAUGAGGAUCACCCAUGUACUAAAUUGAAGUAGAAGGUUGAGCAUUUC	–	–	16.5	14.6
AACAGUCUGGAGGAUAUGCUGGAUGAAUAUCUGGCAGAAGGCUGGACAUGAGGAUCACCCAUGUAAAUACUACC	27.1	54.5	–	–
GUCAGCUCGUGAGGAUAUACAACACUGCUUCGGCAGUGUAUCAAGAUCACAUGAGGAUCACCCAUGUAGAAGGCACGAGCUGAU	13.2	234	–	–
CCCAGUGCAUCAGGAUAUCCUCACAUGAGGAUCACCCAUGUAAUGAGCCGAGGAGAAGGGAUGUGAACUCCAGUUACCGAUCGU	–	–	267	42.2
AUCAGCUCGUCAGGAUAUAGGUCACUGCGUCAGCAGUGUGGUAAGAUCACAUGAGGAUCACCCAUGUAGAAGGGACGAGCUGAU	17.3	59.5	–	–
ACUGUUAAGACAGGAUAUCGAUUAUAACCUCUAAAACAUGAGGAUCACCCAUGUAGUCCGUAUUGCGAGAAGGGUCAUUUUAGU	–	–	295	233
UUGCCACAUGAGGAUCACCCAUGUGAGGAUAUGGCCUGUUUGGCGUGAGCUGGUUCUGUCAGAAGGCGCGUGGG	45.9	51.3	–	–
GAUAAACAUGAGGAUCACCCAUGUGUGAAUAUGGGAGGAUAUACGUGGACCGUAGUCCGCGUAGAAGGCCUAAUUG	–	–	225	40.4
CAGAAGUCAGGAUAUCCAUGGCGGCACUUGCGUGGUGGCGUGGAGAAGGGACAUGAGGAUCACCCAUGUAAAGU	58.7	61.7	–	–
CAGGUAGACUGAGGAUAUACAAUAAACAGCUAGUCUAUCUAGCUGCUCACAUGAGGAUCACCCAUGUAGAAGGCAGUCUGCCUG	18.7	45.1	–	–
AUUUAAAAGCAGAAGGGCAAGGUGGAUCCCUCACAUGAGGAUCACCCAUGUCUAGGCUUUACCGUGCAGGAUAUGCAAGUAAUA	–	–	26	58.5
AAAAGUUGGUAAGGAUAUCCCACAUUAUUCUGACCCGUGCAAGCUACAUGAGGAUCACCCAUGUGGGAGAAGGUGCGUUAAAGA	54.7	64.6	–	–
AUGUAUCACACAGGAUAUACAUGAGGAUCACCCAUGUGUCCUCCGUAAUUGACACCAAUUACGCUGUAGAAGGGUGUGAUACAU	274	204	–	–
GUCUCAGUUGGCUUCAAGGGCGGUCAGGAUAUGCUAACGUACAUGAGGAUCACCCAUGUCCAAGUGCAGAAGGGACAUACGCCA	–	–	62.6	7.85

— the EternaBench riboswitch data
